Laboratory results as given in ChEMBL document CHEMBL4680066, “Deacylcortivazol-like pyrazole regioisomers reveal a more accommodating expanded binding pocket for the glucocorticoid receptor” (RSC Med Chem, 2021).

Experiments:
[1] = target: T1, Glucocorticoid receptor (Homo sapiens) (UniProt P04150); settings: HEK293T, filed as modulator, time 22.0 min
T1 sequence (whole entry): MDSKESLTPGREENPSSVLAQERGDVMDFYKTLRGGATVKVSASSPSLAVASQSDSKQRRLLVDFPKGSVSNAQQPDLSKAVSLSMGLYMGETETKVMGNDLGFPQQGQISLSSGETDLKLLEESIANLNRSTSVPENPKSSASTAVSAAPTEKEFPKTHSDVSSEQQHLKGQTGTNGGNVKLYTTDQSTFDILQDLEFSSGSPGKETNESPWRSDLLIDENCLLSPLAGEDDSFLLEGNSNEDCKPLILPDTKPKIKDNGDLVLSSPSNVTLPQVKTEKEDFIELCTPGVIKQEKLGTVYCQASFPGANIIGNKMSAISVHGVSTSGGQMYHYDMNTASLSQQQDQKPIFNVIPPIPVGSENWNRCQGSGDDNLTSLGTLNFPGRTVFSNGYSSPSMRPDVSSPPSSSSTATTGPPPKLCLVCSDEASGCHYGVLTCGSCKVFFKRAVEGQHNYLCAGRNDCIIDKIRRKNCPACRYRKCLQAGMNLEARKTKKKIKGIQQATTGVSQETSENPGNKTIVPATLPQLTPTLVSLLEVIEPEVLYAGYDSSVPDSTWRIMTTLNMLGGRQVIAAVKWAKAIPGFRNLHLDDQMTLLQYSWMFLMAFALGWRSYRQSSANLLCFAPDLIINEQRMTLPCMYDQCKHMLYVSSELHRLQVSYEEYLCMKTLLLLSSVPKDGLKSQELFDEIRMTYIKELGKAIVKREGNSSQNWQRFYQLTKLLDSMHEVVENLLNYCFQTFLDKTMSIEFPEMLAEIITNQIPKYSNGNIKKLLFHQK

REH = assay: Cytotoxicity against human REH cells overexpressing GR assessed as reduction in cell viability measured after 3 days by resazurin based assay; format: functional
Procedure, shortened: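 REH B-ALL cells (naturally GR-null) were lentivirally infected with GFP-T2A-GR, and the top 10% GFP sorted population was used. Cells grown in RPMI + 10% FBS, seeded at 9,000 cells/well in 384-well format. DMSO serial dilutions (2500 µM to 0.01 µM stocks) were diluted 1:500 and then added 1:1, giving 0.1% final DMSO. Exposure 72 h. Read-out: PrestoBlue fluorescence (Ex 560/Em 590), normalized to DMSO-only wells. EC50 by 4-parameter fit per replicate, at least 6 replicates.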

Glucocorticoid receptor = target: T2, Glucocorticoid receptor (Homo sapiens, UniProt P04150); assay: Induction of translocation of human glucocorticoid receptor expressed in HEK293T cells transduced with lentiviral vector expressing H2B-mCherry and GFP-GR assessed as effective dissociation constant measured every 130 sec for 22 mins by fluorescence imaging analysis; format: cell-based
T2 sequence (P04150 whole entry): T1 sequence (whole entry)

[2] = Homo sapiens, REH, 72 h, read-out: EC50

SMILES | T1/2 [1] | EC50 (REH; [2]) | Kd (Glucocorticoid receptor; read-out: Kd) | Kd (Glucocorticoid receptor; hek293t) | EC50 (REH; reh)
C[C@]12Cc3cn(-c4ccccc4)nc3C=C1CC[C@@H]1[C@@H]2[C@@H](O)C[C@@]2(C)[C@H]1CC[C@]2(O)C(=O)CO | 2.63 min | 1.3 nM | 2.2 nM |  | 
C[C@]12Cc3cnn(-c4ccc(F)cc4)c3C=C1CC[C@@H]1[C@@H]2[C@@H](O)C[C@@]2(C)[C@H]1CC[C@]2(O)C(=O)CO | 2.2 min | 1.4 nM | 2.6 nM |  | 
COc1cccc(-n2cc3c(n2)C=C2CC[C@@H]4[C@H]([C@@H](O)C[C@@]5(C)[C@H]4CC[C@]5(O)C(=O)CO)[C@@]2(C)C3)c1 |  |  |  | Not Active | 
C[C@]12Cc3cnn(-c4ccccc4)c3C=C1CC[C@@H]1[C@@H]2[C@@H](O)C[C@@]2(C)[C@H]1CC[C@]2(O)C(=O)CO | 2.67 min | 2.3 nM | 2.2 nM |  | 
Cc1ccc(-n2cc3c(n2)C=C2CC[C@@H]4[C@H]([C@@H](O)C[C@@]5(C)[C@H]4CC[C@]5(O)C(=O)CO)[C@@]2(C)C3)cc1 |  | 7270 nM | 883 nM |  | 
CCCCCCn1ncc2c1C=C1CC[C@@H]3[C@H]([C@@H](O)C[C@@]4(C)[C@H]3CC[C@]4(O)C(=O)CO)[C@@]1(C)C2 | 2.1 min | 27 nM | 9 nM |  | 
C[C@@H]1C[C@H]2[C@@H]3CCC4=CC(=O)C=C[C@]4(C)[C@@]3(F)[C@@H](O)C[C@]2(C)[C@@]1(O)C(=O)CO [DEXAMETHASONE] |  | 6.7 nM |  |  | 
C[C@]12Cc3cn(-c4ccc(F)cc4)nc3C=C1CC[C@@H]1[C@@H]2[C@@H](O)C[C@@]2(C)[C@H]1CC[C@]2(O)C(=O)CO | 4.33 min | 225 nM | 138 nM |  | 
COc1cccc(-n2ncc3c2C=C2CC[C@@H]4[C@H]([C@@H](O)C[C@@]5(C)[C@H]4CC[C@]5(O)C(=O)CO)[C@@]2(C)C3)c1 | 4.17 min | 346 nM |  |  | 
CCCCCCn1cc2c(n1)C=C1CC[C@@H]3[C@H]([C@@H](O)C[C@@]4(C)[C@H]3CC[C@]4(O)C(=O)CO)[C@@]1(C)C2 |  |  |  |  | Not Active
